# Source: ChEMBL document CHEMBL2046388, “Synthesis and biological evaluation of novel anticancer bivalent colchicine-tubulizine hybrids” (Bioorg Med Chem, 2012)
# Active and inactive are the calls of the source. The calls are words filed in the database; no cut-off is given here.
# Legend:
# [1] = species: Ovis aries; experiment: Inhibition of sheep tubulin assembly assessed as half inhibitory molar ratio of compound to tubulin by DAPI fluorometric assay; set-up: unit not given here
# In short: (§1)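 Lamb brain tubulin (ammonium sulfate fractionation, ion-exchange chromatography; quantified at 275 nm) was polymerized at 37 °C, started by warming, with DAPI in 20 mM sodium phosphate, 1 mM EGTA, 10 mM MgCl2, 3.4 M glycerol, pH 6.5, with DMSO under 1%. DAPI fluorescence was followed over time, and % inhibition was plotted against the ligand:tubulin molar ratio. Run in triplicate.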
# [2] = Lipophilicity, log D of the compound; type: physicochemical; conditions: octanol/water
# [3] = tested on: HBL-100; experiment: Antiproliferative activity against human HBL100 after 72 hrs by MTT assay; type: functional, cell-based; conditions: HBL-100, 72 h
# [4] = species: Ovis aries; experiment: Inhibition of sheep tubulin polymerization at 1 to 30 uM by DAPI fluorometric assay; in short: as §1
INH [1],logD [2],inhibition [4],SMILES,IC50 [3] [nM]
0.41,5.591,,COc1ccc(CNc2nc(NCCOC(=O)CCCCc3cn(CCC(=O)N[C@H]4CCc5cc(OC)c(OC)c(OC)c5-c5ccc(OC)c(=O)cc54)nn3)nc(NCc3ccc(OC)cc3)n2)cc1,1620
0.48,6.367,,COc1ccc(CNc2nc(NCCOC(=O)CCCc3cn(CCCCCC(=O)N[C@H]4CCc5cc(OC)c(OC)c(OC)c5-c5ccc(OC)c(=O)cc54)nn3)nc(NCc3ccc(OC)cc3)n2)cc1,1860
3.44,2.568,,COc1ccc(CNc2nc(NCCOC(=O)COCCOCCOCCOCCOCCOCCOCCOCCOCCOCCOCC(=O)N[C@H]3CCc4cc(OC)c(OC)c(OC)c4-c4ccc(OC)c(=O)cc43)nc(NCc3ccc(OC)cc3)n2)cc1,2930
2.75,9.814,,COc1ccc(CNc2nc(NCCOC(=O)CCCCCCCCCCCCCCCc3cn(CCCCCC(=O)N[C@H]4CCc5cc(OC)c(OC)c(OC)c5-c5ccc(OC)c(=O)cc54)nn3)nc(NCc3ccc(OC)cc3)n2)cc1,599
0.34,,,COc1ccc(CNc2nc(NCCO)nc(NCc3ccc(OC)cc3)n2)cc1,3140
0.99,8.465,,COc1ccc(CNc2nc(NCc3ccc(OC)cc3)nc(NCc3cn(CCCCCCCCCC(=O)N[C@H]4CCc5cc(OC)c(OC)c(OC)c5-c5ccc(OC)c(=O)cc54)nn3)n2)cc1,699
3.4,8.738,,COc1ccc(CNc2nc(NCCOC(=O)CCCc3cn(CCCCCCCCCC(=O)N[C@H]4CCc5cc(OC)c(OC)c(OC)c5-c5ccc(OC)c(=O)cc54)nn3)nc(NCc3ccc(OC)cc3)n2)cc1,1010
0.48,4.815,,COc1ccc(CNc2nc(NCCOC(=O)CCc3cn(CCC(=O)N[C@H]4CCc5cc(OC)c(OC)c(OC)c5-c5ccc(OC)c(=O)cc54)nn3)nc(NCc3ccc(OC)cc3)n2)cc1,2590
0.71,7.612,Active,COc1ccc(CNc2nc(NCCOC(=O)CCCCCCCCc3cn(CCC(=O)N[C@H]4CCc5cc(OC)c(OC)c(OC)c5-c5ccc(OC)c(=O)cc54)nn3)nc(NCc3ccc(OC)cc3)n2)cc1,687
